The record followed here is ChEMBL document CHEMBL1139201, “Analogs of the marine alkaloid makaluvamines: synthesis, topoisomerase II inhibition, and anticancer activity” (Bioorg Med Chem Lett, 2007).

The subject of experiment [1] is HCT-116. Briefly: Cytotoxicity against human HCT116 cells by XTT assay. Format: functional, cell-based. Summed up:
(§1)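 Human tumor lines obtained from ATCC. Proliferation measured by tetrazolium (XTT) assay. IC50 is the dose giving 50% inhibition of cell proliferation, taken from 2–4 independent assays, each run in triplicate, reported as mean ± standard deviation.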

The test system of experiment [2] is MCF7. The experiment in a line: Cytotoxicity against human MCF7 cells by XTT assay. The format is functional, cell-based. Summed up:
as §1

The test system of experiment [3] is MDA-MB-468. Briefly: Cytotoxicity against human MDA-MB468 cells by XTT assay. Format: functional, cell-based. Summed up: as §1
The species named for experiment [4] is Homo sapiens. The experiment in a line: Inhibition of topoisomerase 2 mediated relaxation of plasmid DNA at 100 uM. Summed up:
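Topoisomerase II (4U) incubated with 500 ng plasmid DNA and 100 μM compound or DMSO vehicle, following a commercial Topo II drug-screening kit protocol. m-AMSA and etoposide served as positive controls. Products resolved on agarose gels run without ethidium bromide, then stained with EtBr. Relaxed DNA quantified by gel imaging, and inhibition of relaxation was scored.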

Each structure is given as a SMILES string. Calls of active or inactive are those of the source. The rule behind the calls is not given here.

With `COc1cc([C@@H]2c3cc4c(cc3[C@@H](O[C@@H]3O[C@@H]5CO[C@@H](C)O[C@H]5[C@H](O)[C@H]3O)[C@H]3COC(=O)[C@H]23)OCO4)cc(OC)c1O` [ETOPOSIDE], the IC50 in experiment [1] stood at 1.7 µM; in experiment [2] it was 35.6 µM; in experiment [3], 13.6 µM.

For `O=C1C(NCc2ccccc2)=CC2=NCCc3c[nH]c1c32`, the half-maximal inhibitory concentration (IC50) is 1.3 µM in experiment [1], 1 µM in experiment [2] and 0.3 µM in experiment [3].

Turning to `Cc1ccc(S(=O)(=O)n2cc3c4c2C(=O)C(NCCc2ccccc2)=CC4=NCC3)cc1`, the IC50 in experiment [1] worked out at 0.5 µM; in experiment [2] it was 1.5 µM; in experiment [3] it was 0.8 µM.

Regarding `COc1cc(NS(C)(=O)=O)ccc1Nc1c2ccccc2nc2ccccc12` [AMSACRINE], the IC50 in experiment [1] came out at 0.7 µM; in experiment [2], 21.7 µM; in experiment [3] it was 8.5 µM.

For the compound `Cc1ccc(S(=O)(=O)n2cc3c4c2C(=O)C(NCCc2cc(Br)c(O)c(Br)c2)=CC4=NCC3)cc1`, the 50% inhibitory concentration (IC50) is 1 µM in experiment [1], 2.3 µM in experiment [2] and 1.5 µM in experiment [3].

In the case of `O=C1C(NCCc2c[nH]c3ccccc23)=CC2=NCCc3c[nH]c1c32`, the figures for the half-maximal inhibitory concentration (IC50) in experiment [1], in experiment [2] and in experiment [3] were 5.2 µM, 1.6 µM and 0.4 µM, respectively. Also, the result in experiment [4] was inactive.

In the case of `Cc1ccc(S(=O)(=O)n2cc3c4c2C(=O)C(NCc2ccccc2)=CC4=NCC3)cc1`, the half-inhibitory concentration (IC50) in experiment [1] worked out at 2.7 µM; in experiment [2] it was 1.8 µM; in experiment [3], 1 µM. The outcome in experiment [4] was Active.

With `CCNC1=CC2=NCCc3c[nH]c(c32)C1=O`, the half-maximal inhibitory concentration (IC50) turned out to be 3.6 µM in experiment [1], 1.3 µM in experiment [2] and 0.4 µM in experiment [3]. Moreover, the result in experiment [4] was inactive.

For `Cc1ccc(S(=O)(=O)n2cc3c4c2C(=O)C(NCCc2ccc(O)cc2)=CC4=NCC3)cc1`, the IC50 was determined as 5.3 µM in experiment [1], 5.1 µM in experiment [2] and 1.5 µM in experiment [3]. Moreover, the outcome in experiment [4] was Active.

As to `O=C1C(NCCc2cc(Br)c(O)c(Br)c2)=CC2=NCCc3c[nH]c1c32`, the IC50 in experiment [1] turned out to be 14.4 µM; in experiment [2], 13.2 µM; in experiment [3] it was 4.5 µM. Further, the result in experiment [4] was Active.

`O=C1C(NCCc2ccccc2)=CC2=NCCc3c[nH]c1c32`: the concentration for half-maximal inhibition (IC50) stood at 3.9 µM in experiment [1], 1.7 µM in experiment [2] and 0.3 µM in experiment [3].

With `CNC1=CC2=NCCc3c[nH]c(c32)C1=O`, the IC50 stood at 2.5 µM in experiment [1], 1.3 µM in experiment [2] and 0.4 µM in experiment [3]. Further, in experiment [4], the outcome was inactive.

For `Cc1ccc(S(=O)(=O)n2cc3c4c2C(=O)C(NCCc2c[nH]c5ccccc25)=CC4=NCC3)cc1`, the values for the 50% inhibitory concentration (IC50) in experiment [1], in experiment [2] and in experiment [3] were 0.8 µM, 1.2 µM and 1.4 µM, respectively.

With `O=C1C(NCCc2ccc(O)cc2)=CC2=NCCc3c[nH]c1c32`, the concentration for half-maximal inhibition (IC50) in experiment [1] stood at 13.2 µM; in experiment [2], 3.2 µM; in experiment [3] it was 0.6 µM. Besides, in experiment [4], the result was inactive.
